# From ChEMBL document CHEMBL1926556, “Synthesis and biological activities of 2-[(heteroaryl)methyl]imidazolines” (Bioorg Med Chem, 2012)
# Activity calls are given as the source filed them. The calls are words filed in the database; no cut-off is given here.
# Assays:
# [1] = system: Rattus norvegicus; test: Antihypertensive activity in Wistar rat assessed as inhibition of methoxamine-induced change in heart rate at 0.1 mg/kg, iv administered 10 mins after 10 ug/kg/min methoxamine challenge; type: functional, organism-based; design: dose 0.1 mg/kg
# How it was run: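 Male Wistar rats (200–290 g) anaesthetized with i.p. thiopental 70 mg/kg, maintained by thiopental infusion, 36–37 °C. Carotid catheter for BP/HR, jugular line for infusion. Methoxamine i.v. infusion 10 or 20 µg/kg/min began 10 min before 0.1 mg/kg i.v. bolus. Readout is ΔMAP or ΔHR from time 0. Five to seven rats per group; repeated-measures ANOVA.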
# [2] = system: Rattus norvegicus; test: Anxiolytic activity in Sprague-Dawley rat assessed as loss of righting reflex at 100 ug/kg, ip measured after 30 mins; type: functional, organism-based
# How it was run: (§1)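 Male Sprague–Dawley rats (250–270 g) were handled by the experimenter one day before testing. Compound was dissolved in sterile saline and given i.p. If no loss of righting reflex occurred after 5 min, the dose was repeated, up to 2000 µg/kg cumulative. Animals were watched for righting reflex, locomotion, motor coordination and behaviour. Righting reflex was scored at 30 min.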
# [3] = system: Rattus norvegicus; test: Toxicity in Sprague-Dawley rat assessed as increase in body temperature at 10 to 2000 ug/kg, ip measured after 30 mins; type: organism-based; settings: in vivo, 0.5 h
# [4] = system: Rattus norvegicus; test: Toxicity in Sprague-Dawley rat assessed as loss of spontaneous locomotory activity at 10 to 2000 ug/kg, ip measured within 5 to 8 mins; type: organism-based; settings: in vivo; how it was run: as §1
# [5] = system: Rattus norvegicus; test: Toxicity in Sprague-Dawley rat assessed as resistance to handling at 10 to 2000 ug/kg, ip measured after 30 mins; type: organism-based; settings: in vivo, 0.5 h; how it was run: as §1
smiles,measurement,setting,value
Cl.Clc1cccc2cnn(CC3=NCCN3)c12,Activity,[1],inactive
same,Activity,[2],inactive
same,Activity,[3],Toxic
same,Activity,[4],Toxic
same,Activity,[5],Non-toxic
